{"source": "paper PMC5663466", "about": "(Journal of proteome research, 2017)", "key": {"[1]": {"system": "tyrosine and serine/threonine kinases", "settings": "cited from earlier work"}, "[2]": {"system": "protein and lipid kinases in HeLa cell lysate", "assay": "Affinity pulldown-soluble competition in duplex SILAC-labeled HeLa cell lysate", "type": "binding, human", "settings": "50 μM soluble competitor against affinity matrix 7", "method_in_brief": "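HeLa cells SILAC-labelled for ≥5 doublings in Lys/Arg-free DMEM with 10% dialysed FBS, 200 μg/ml proline and 0.2 mM light or heavy Lys/Arg, then lysed in modified RIPA buffer. Lysate (300 μg, 2 mg/ml) was pre-incubated 20 min at 4°C with DMSO or test compound (1% DMSO final), then pulled down 3 h at 4°C. SILAC channel beads were combined after washing, digested on-bead with LysC then trypsin, and run as single-shot nanoLC-MS/MS.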"}}, "data": [{"smiles": "Cc1nc(Nc2ncc(C(=O)Nc3c(C)cccc3Cl)s2)cc(N2CCN(CCO)CC2)n1", "note": "[dasatinib]", "values": [{"measurement": "number of tyrosine and serine/threonine kinases inhibited", "setting": "[1]", "value": "over 30"}]}, {"smiles": "COc1cc2c(Oc3ccc(NC(=O)C4(C(=O)Nc5ccc(F)cc5)CC4)cc3F)ccnc2cc1OCCCN1CCOCC1", "note": "[foretinib]", "values": [{"measurement": "number of protein and lipid kinases with specific interaction", "setting": "[2]", "value": 29}]}]}
